Consider 38 variants from the RNAGym collection of RNA variant scans (doi:10.1038/nmeth.2970).

As a reminder, the Kd is the concentration at which binding is half-saturated.

The chains are these.
B1: NELF-E aptamer (parent)
chain: CCCAACGACUGCCGAGCGAGAUUACGCUUGAGCGCCCCACUGAGGAUGCCCACGGGCGAUUGGGGCACGG

In this data set the parent is B1. As to the kind of experiment: HiTS-RAP. The following applies: with NELF-E (Drosophila). In short, it runs like this: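 Aptamer DNA templates bearing a T7 promoter and a ter site were sequenced on an Illumina GAIIx flowcell. T7 RNA polymerase then transcribed them in situ, and GST-Tus halted transcription over 30 minutes at 37°C. After a 30-minute room-temperature equilibration with NELF-E-mOrange at 0.064 to 1000 nM in HEPES binding buffer, clusters were imaged, using only the first binding curve. Intensities normalised to sequencing intensity were averaged per sequence and fitted with weighted Hill fits to give Kd, retaining only fits whose variance stayed under 1,000,000.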
For the variant CCCAACGAGUGCCGAGCGAGAUUACGCUUGAGCGCCCCACUGAGGAUGCCCACAGGCGAUUGGGGCACGG, the dissociation constant Kd was 17 nM.
In the case of CCCAACGAGUGCCGAGCGAGAUUACGCUUGAGCGCCCCACUGAGGAUGCCCACUGGCGAUUGGGGCACGG it was 6.83 nM.
As for CCCAACGAGUGCCGAGCGAGAUUACGCUUGAGCGCCACACUGAGGAUGCCCACGGGCGAUUGGGGCACGG, the Kd is 15.8 nM.
For CCCAACGAGUGCCGAGCGAGAUUACGCUUGAGCGCCUCACUGAGGAUGCCCACGGGCGAUUGGGGCACGG, the Kd was found to be 16.1 nM.
In the case of CCCAACGAGUGCCGAACGAGAUUACGCUUGAGCGCCCCACUGAGGAUGCCCACGGGCGAUUGGGGCACGG it was 5.72 nM.
CCCAACGAGUGCCGAUCGAGAUUACGCUUGAGCGCCCCACUGAGGAUGCCCACGGGCGAUUGGGGCACGG: the Kd worked out at 6.45 nM.
Regarding CCCAACGAGUGCCGAGCGAGAUUACACUUGAGCGCCCCACUGAGGAUGCCCACGGGCGAUUGGGGCACGG, the equilibrium dissociation constant (Kd) turned out to be 5.39 nM.
Consider CCCAACGAGUGCCGAGCGAGAUUACUCUUGAGCGCCCCACUGAGGAUGCCCACGGGCGAUUGGGGCACGG, for which the dissociation constant Kd came out at 8.09 nM.
For CCCAACGAGUGCCGAGCGAGAUUACGCUUGAACGCCCCACUGAGGAUGCCCACGGGCGAUUGGGGCACGG, the Kd came out at 4.88 nM.
In the case of CCCAACGAGUGCCGAGCGAGAUUACGCUUGAGCGCCCCACUGAGGAUGCCCACGGGCGAUUUGGGCACGG it was 10 nM; in that of CCCAACGAGUGCCGAGCGAGAUUACGCUUGAGCGCCCCACUGAGGAUGCCCACGGGCGAUUAGGGCACGG, 26.9 nM; in that of CCCAACGAGUGCGGAGCGAGAUUACGCUUGAGCGCCCCACUGAGGAUGCCCACGGGCGAUUGGGGCACGG, 5.48 nM.
In the case of CCCAACGAGUGCUGAGCGAGAUUACGCUUGAGCGCCCCACUGAGGAUGCCCACGGGCGAUUGGGGCACGG it was 5.15 nM.
Regarding CCCAACGAGUGCAGAGCGAGAUUACGCUUGAGCGCCCCACUGAGGAUGCCCACGGGCGAUUGGGGCACGG, the Kd is 7.19 nM.
In the case of CCCAACGAGUGCCGAGCGAGAUUACGCUUAAGCGCCCCACUGAGGAUGCCCACGGGCGAUUGGGGCACGG it was 4.33 nM; in that of CCCAACGAGUGCCGAGCGAGAUUACGCUUUAGCGCCCCACUGAGGAUGCCCACGGGCGAUUGGGGCACGG, 6.64 nM.
In the case of CCCAACGAGUGCCGAGCGAGAUUACGCUUGAGCGCCCCACUGAGGAUGCCCAUGGGCGAUUGGGGCACGG it was 4.66 nM.
As to CCCAACGAGUGCCGAGCGAGAUUACGCUUGAGCGCCCCACUGAGGAUGUCCACGGGCGAUUGGGGCACGG, the Kd came to 23.1 nM.
In the case of CCCAACGAGUGCCGAGCGAGAUUACGCUUGAGCGCCCCACUGAGGAUACCCACGGGCGAUUGGGGCACGG it was 8.11 nM; in that of CCCAACGAGUGCCGAGCGAGAUUACGCUUGAGCGCCCCACUGAGGAUGCCAACGGGCGAUUGGGGCACGG, 8.9 nM; in that of CCCAACGAGUGCCGAGCGAGAUUACGCUUGAGCGCCCCACUGAGGAUGCCUACGGGCGAUUGGGGCACGG, 8.2 nM.
For CCCAACGAGUGCCGAGCGAGAUUACGCUUGAGCGCCCCACUGAGGAUGCACACGGGCGAUUGGGGCACGG, the equilibrium dissociation constant (Kd) came out at 23.5 nM.
In the case of CCCAACGAGUGCCGAGCGAGAUUACGCUUGAGCGCCCCACUGAGGAUGCGCACGGGCGAUUGGGGCACGG it was 7.4 nM.
In the case of CCCAACGAGUGCCGAGCGAGAUUACGCUUGAGCGCCCCACUGAGGAUGCUCACGGGCGAUUGGGGCACGG it was 13.5 nM.
In the case of CCCAACGAGUGCCGAGCGAGAUUACGCUUGAGCGGCCCACUGAGGAUGCCCACGGGCGAUUGGGGCACGG it was 7.59 nM; in that of CCCAACGAGUGCCGAGCGAGAUUACGCUUGAGCGUCCCACUGAGGAUGCCCACGGGCGAUUGGGGCACGG, 14.3 nM.
CCCAACGAGUGCCGAGCGAGAUUACGCUUGAGCGCCCCACUGAGAAUGCCCACGGGCGAUUGGGGCACGG: the Kd amounted to 35.6 nM.
As to CCCAACGAGUGCCGAGCGAGAUUACGCUUGAGCGCCCCACUGAGUAUGCCCACGGGCGAUUGGGGCACGG, the Kd worked out at 5.69 nM.
In the case of CCCAACGAGUGCCGAGCGAGAUUACGCUUGAGCACCCCACUGAGGAUGCCCACGGGCGAUUGGGGCACGG it was 9.14 nM; in that of CCCAACGAGUGCCGAGCGAGACUACGCUUGAGCGCCCCACUGAGGAUGCCCACGGGCGAUUGGGGCACGG, 6.33 nM; in that of CCCAACGAGUGCCGAGCGAGAUUACGCUUGAGCGCCCCACUUAGGAUGCCCACGGGCGAUUGGGGCACGG, 7.6 nM.
In the case of CCCAACGAGUGCCGAGCGAGAUUACGCUUGAGCGCCCCACUAAGGAUGCCCACGGGCGAUUGGGGCACGG it was 56.8 nM.
In the case of CCCAACGAGUGCCGAGCGAUAUUACGCUUGAGCGCCCCACUGAGGAUGCCCACGGGCGAUUGGGGCACGG it was 7.26 nM; in that of CCCAACGAGUGCCGAGCGAAAUUACGCUUGAGCGCCCCACUGAGGAUGCCCACGGGCGAUUGGGGCACGG, 6.64 nM.
For CCCAACGAGUGCCGAGCGAGAUUACGCUUGAGCGCCCCACUGAGGAUGCCCACGAGCGAUUGGGGCACGG, the Kd worked out at 10.3 nM.
Regarding CCCAACGAGUGCCGAGCGAGAUUACGCUUGAGCGCCCCACUGAGGAUGCCCACGUGCGAUUGGGGCACGG, the Kd came out at 8.84 nM.
In the case of CCCAACGAGUGCCGAGCGAGAUUACGCUUGAGUGCCCCACUGAGGAUGCCCACGGGCGAUUGGGGCACGG it was 5.9 nM.
For the variant CCCAACGAGUGCCGAGCGAGAUUACGCUUGAGCGCCCCACUGAGGAUGCCCACGGACGAUUGGGGCACGG, the Kd worked out at 7.64 nM.
